In ChEMBL document CHEMBL4732167, “Structure based design, synthesis, and biological evaluation of imidazole derivatives targeting dihydropteroate synthase enzyme” (Bioorg Med Chem Lett, 2021):
In brackets after ≈: the same amount, converted by molar mass.

Tested on: Staphylococcus aureus
Assay: Antibacterial activity against Staphylococcus aureus MTCC 96 assessed as bacterial growth inhibition
Type: functional
Details: not given

In order of falling MIC:
1. CC(=O)c1c(C)nc(SCC(=O)Nc2ccc(OC(=O)c3ccc(Cl)cc3)cc2)n1-c1ccc(Br)cc1  250 µg/mL (≈ 417 µM)
2. CC(=O)c1c(C)nc(SCC(=O)Nc2ccc(OC(=O)c3ccc(Cl)cc3)cc2)n1-c1ccc(Cl)cc1  125 µg/mL (≈ 225 µM)
3. GENTAMICIN  0.25 µg/mL

Tested on: Escherichia coli
Assay: Antibacterial activity against Escherichia coli MTCC 443 assessed as bacterial growth inhibition
Type: functional
Details: not given

In order of falling MIC:
1. CC(=O)c1c(C)nc(SCC(=O)Nc2ccc(OC(=O)c3ccc(Cl)cc3)cc2)n1-c1ccc(Cl)cc1  250 µg/mL (≈ 451 µM)
2. CC(=O)c1c(C)nc(SCC(=O)Nc2ccc(OC(=O)c3ccc(Cl)cc3)cc2)n1-c1ccc(Br)cc1  125 µg/mL (≈ 209 µM)
3. GENTAMICIN  0.05 µg/mL

Tested on: Pseudomonas aeruginosa
Assay: Antibacterial activity against Pseudomonas aeruginosa MTCC 1688 assessed as bacterial growth inhibition
Type: functional
Details: not given

In order of falling MIC:
1. CC(=O)c1c(C)nc(SCC(=O)Nc2ccc(OC(=O)c3ccc(Cl)cc3)cc2)n1-c1ccc(Br)cc1  100 µg/mL (≈ 167 µM)
2. CC(=O)c1c(C)nc(SCC(=O)Nc2ccc(OC(=O)c3ccc(Cl)cc3)cc2)n1-c1ccc(Cl)cc1  100 µg/mL (≈ 180 µM)
3. GENTAMICIN  1 µg/mL

Tested on: Aspergillus niger
Assay: Antifungal activity against Aspergillus niger MTCC 282 assessed as fungal growth inhibition
Type: functional
Details: not given

Compared with CC(=O)c1c(C)nc(SCC(=O)Nc2ccc(OC(=O)c3ccc(Cl)cc3)cc2)n1-c1ccc(Br)cc1, CC(=O)c1c(C)nc(SCC(=O)Nc2ccc(OC(=O)c3ccc(Cl)cc3)cc2)n1-c1ccc(Cl)cc1 is higher in MFC: 500 µg/mL (≈ 835 µM) for the first, greater than 1000 µg/mL for the second.

Tested on: Candida albicans
Assay: Antifungal activity against Candida albicans MTCC 227 assessed as fungal growth inhibition
Type: functional
Details: not given

Going from CC(=O)c1c(C)nc(SCC(=O)Nc2ccc(OC(=O)c3ccc(Cl)cc3)cc2)n1-c1ccc(Br)cc1 to CC(=O)c1c(C)nc(SCC(=O)Nc2ccc(OC(=O)c3ccc(Cl)cc3)cc2)n1-c1ccc(Cl)cc1, the MFC rises from 1000 µg/mL (≈ 1670 µM) to greater than 1000 µg/mL.

Tested on: Streptococcus pyogenes
Assay: Antibacterial activity against Streptococcus pyogenes MTCC 442 assessed as bacterial growth inhibition
Type: functional
Details: not given

In order of falling MIC:
1. CC(=O)c1c(C)nc(SCC(=O)Nc2ccc(OC(=O)c3ccc(Cl)cc3)cc2)n1-c1ccc(Br)cc1  100 µg/mL (≈ 167 µM)
2. CC(=O)c1c(C)nc(SCC(=O)Nc2ccc(OC(=O)c3ccc(Cl)cc3)cc2)n1-c1ccc(Cl)cc1  100 µg/mL (≈ 180 µM)
3. GENTAMICIN  0.5 µg/mL

Tested on: Aspergillus clavatus
Assay: Antifungal activity against Aspergillus clavatus MTCC 1323 assessed as fungal growth inhibition
Type: functional
Details: not given

Going from CC(=O)c1c(C)nc(SCC(=O)Nc2ccc(OC(=O)c3ccc(Cl)cc3)cc2)n1-c1ccc(Br)cc1 to CC(=O)c1c(C)nc(SCC(=O)Nc2ccc(OC(=O)c3ccc(Cl)cc3)cc2)n1-c1ccc(Cl)cc1, the MFC rises from 500 µg/mL (≈ 835 µM) to greater than 1000 µg/mL.

Tested on: Mycobacterium tuberculosis
Assay: Antibacterial activity against Mycobacterium tuberculosis H37Rv assessed as bacterial growth inhibition
Type: functional
Details: not given

Compound CC(=O)c1c(C)nc(SCC(=O)Nc2ccc(OC(=O)c3ccc(Cl)cc3)cc2)n1-c1ccc(Br)cc1 has an MIC of 12.5 µg/mL (≈ 20.9 µM).

Tested on: Plasmodium falciparum
Assay: Antimalarial activity against Plasmodium falciparum assessed as parasite growth inhibition
Type: functional, organism-based
Details: not given

In order of falling IC50:
1. CC(=O)c1c(C)nc(SCC(=O)Nc2ccc(OC(=O)c3ccc(Cl)cc3)cc2)n1-c1ccc(Br)cc1  1.04 µg/mL (≈ 1.74 µM)
2. CC(=O)c1c(C)nc(SCC(=O)Nc2ccc(OC(=O)c3ccc(Cl)cc3)cc2)n1-c1ccc(Cl)cc1  0.46 µg/mL (≈ 0.83 µM)

Tested on: Bacteria
Assay: Antibacterial activity against ESBL-producing bacteria assessed as bacterial growth inhibition
Type: functional
Details: not given
Summary of the method: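 Values are minimum inhibitory concentrations (MIC) in µg/mL, determined at an outside microbiology laboratory.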

In order of falling MIC:
1. CC(=O)c1c(C)nc(SCC(=O)Nc2ccc(OC(=O)c3ccc(Cl)cc3)cc2)n1-c1ccc(Cl)cc1  1000 µg/mL (≈ 1800 µM)
2. CC(=O)c1c(C)nc(SCC(=O)Nc2ccc(OC(=O)c3ccc(Cl)cc3)cc2)n1-c1ccc(Br)cc1  250 µg/mL (≈ 417 µM)

Tested on: Enterococcus
Assay: Antibacterial activity against vancomycin-resistant Enterococcus assessed as inhibition of bacterial growth
Type: functional
Details: not given
Summary of the method: (§1)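 Growth inhibition of the drug-resistant strain was read out as the minimum inhibitory concentration (MIC), reported in µg/mL. The same protocol was also run on an ESBL strain.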

Work on CC(=O)c1c(C)nc(SCC(=O)Nc2ccc(OC(=O)c3ccc(Cl)cc3)cc2)n1-c1ccc(Br)cc1 yielded an MIC of 500 µg/mL (≈ 835 µM).

Tested on: Staphylococcus aureus
Assay: Antibacterial activity against methicillin-resistant Staphylococcus aureus assessed as inhibition of bacterial growth
Type: functional
Details: not given
Summary of the method: as §1

With CC(=O)c1c(C)nc(SCC(=O)Nc2ccc(OC(=O)c3ccc(Cl)cc3)cc2)n1-c1ccc(Br)cc1 the MIC was 500 µg/mL (≈ 835 µM).

Tested on: not listed separately
Assay: Antioxidant activity assessed as DPPH radical scavenging activity at 25 ug/ml (reference value: 22 to 40.2 %)
Type: functional
Details: dose 25.0 µg/ml
Summary of the method: (§2)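 DPPH radical scavenging was measured at 0, 25, 50, 75 and 100 µg/ml of each compound. Ascorbic acid was the reference.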

In order of rising Activity:
1. CC(=O)c1c(C)nc(SCC(=O)Nc2ccc(OC(=O)c3ccc(Cl)cc3)cc2)n1-c1ccc(Cl)cc1  36.9%
2. CC(=O)c1c(C)nc(SCC(=O)Nc2ccc(OC(=O)c3ccc(Cl)cc3)cc2)n1-c1ccc(Br)cc1  45.2%

Tested on: not listed separately
Assay: Antioxidant activity assessed as DPPH radical scavenging activity at 50 ug/ml (reference value: 22 to 40.2 %)
Type: functional
Details: dose 50.0 µg/ml
Summary of the method: as §2

In order of falling Activity:
1. CC(=O)c1c(C)nc(SCC(=O)Nc2ccc(OC(=O)c3ccc(Cl)cc3)cc2)n1-c1ccc(Br)cc1  52.1%
2. CC(=O)c1c(C)nc(SCC(=O)Nc2ccc(OC(=O)c3ccc(Cl)cc3)cc2)n1-c1ccc(Cl)cc1  49.3%

Tested on: not listed separately
Assay: Antioxidant activity assessed as DPPH radical scavenging activity at 75 ug/ml (reference value: 22 to 40.2 %)
Type: functional
Details: dose 75.0 µg/ml
Summary of the method: as §2

In order of rising Activity:
1. CC(=O)c1c(C)nc(SCC(=O)Nc2ccc(OC(=O)c3ccc(Cl)cc3)cc2)n1-c1ccc(Cl)cc1  64.9%
2. CC(=O)c1c(C)nc(SCC(=O)Nc2ccc(OC(=O)c3ccc(Cl)cc3)cc2)n1-c1ccc(Br)cc1  65.2%

Tested on: not listed separately
Assay: Antioxidant activity assessed as DPPH radical scavenging activity at 100 ug/ml (reference value: 22 to 40.2 %)
Type: functional
Details: dose 100.0 µg/ml
Summary of the method: as §2

In order of falling Activity:
1. CC(=O)c1c(C)nc(SCC(=O)Nc2ccc(OC(=O)c3ccc(Cl)cc3)cc2)n1-c1ccc(Cl)cc1  84.5%
2. CC(=O)c1c(C)nc(SCC(=O)Nc2ccc(OC(=O)c3ccc(Cl)cc3)cc2)n1-c1ccc(Br)cc1  83.1%

Tested on: not listed separately
Assay: Antioxidant activity assessed as nitric oxide radical scavenging activity at 25 ug/ml (reference value: 25.8 to 41.6 %)
Type: functional
Details: dose 25.0 µg/ml
Summary of the method: (§3)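 Nitric oxide radical scavenging was tested at 0, 25, 50, 75 and 100 µg/ml of compound.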

In order of falling Activity:
1. CC(=O)c1c(C)nc(SCC(=O)Nc2ccc(OC(=O)c3ccc(Cl)cc3)cc2)n1-c1ccc(Cl)cc1  41.8%
2. CC(=O)c1c(C)nc(SCC(=O)Nc2ccc(OC(=O)c3ccc(Cl)cc3)cc2)n1-c1ccc(Br)cc1  38%

Tested on: not listed separately
Assay: Antioxidant activity assessed as nitric oxide radical scavenging activity at 50 ug/ml (reference value: 25.8 to 41.6 %)
Type: functional
Details: dose 50.0 µg/ml
Summary of the method: as §3

In order of rising Activity:
1. CC(=O)c1c(C)nc(SCC(=O)Nc2ccc(OC(=O)c3ccc(Cl)cc3)cc2)n1-c1ccc(Cl)cc1  58.3%
2. CC(=O)c1c(C)nc(SCC(=O)Nc2ccc(OC(=O)c3ccc(Cl)cc3)cc2)n1-c1ccc(Br)cc1  62.4%

Tested on: not listed separately
Assay: Antioxidant activity assessed as nitric oxide radical scavenging activity at 75 ug/ml (reference value: 25.8 to 41.6 %)
Type: functional
Details: dose 75.0 µg/ml
Summary of the method: as §3

In order of falling Activity:
1. CC(=O)c1c(C)nc(SCC(=O)Nc2ccc(OC(=O)c3ccc(Cl)cc3)cc2)n1-c1ccc(Br)cc1  82.3%
2. CC(=O)c1c(C)nc(SCC(=O)Nc2ccc(OC(=O)c3ccc(Cl)cc3)cc2)n1-c1ccc(Cl)cc1  81.9%

Tested on: not listed separately
Assay: Antioxidant activity assessed as nitric oxide radical scavenging activity at 100 ug/ml (reference value: 25.8 to 41.6 %)
Type: functional
Details: dose 100.0 µg/ml
Summary of the method: as §3

In order of rising Activity:
1. CC(=O)c1c(C)nc(SCC(=O)Nc2ccc(OC(=O)c3ccc(Cl)cc3)cc2)n1-c1ccc(Cl)cc1  89.4%
2. CC(=O)c1c(C)nc(SCC(=O)Nc2ccc(OC(=O)c3ccc(Cl)cc3)cc2)n1-c1ccc(Br)cc1  90.8%

Tested on: not listed separately
Assay: Antioxidant activity assessed as hydrogen peroxide radical scavenging activity at 25 ug/ml (reference value: 23.6 to 43.1 %)
Type: functional
Details: dose 25.0 µg/ml
Summary of the method: (§4)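 Hydrogen peroxide scavenging was measured across a compound series of 0, 25, 50, 75 and 100 µg/ml.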

In order of falling Activity:
1. CC(=O)c1c(C)nc(SCC(=O)Nc2ccc(OC(=O)c3ccc(Cl)cc3)cc2)n1-c1ccc(Cl)cc1  50.8%
2. CC(=O)c1c(C)nc(SCC(=O)Nc2ccc(OC(=O)c3ccc(Cl)cc3)cc2)n1-c1ccc(Br)cc1  38.7%

Tested on: not listed separately
Assay: Antioxidant activity assessed as hydrogen peroxide radical scavenging activity at 50 ug/ml (reference value: 23.6 to 43.1 %)
Type: functional
Details: dose 50.0 µg/ml
Summary of the method: as §4

In order of falling Activity:
1. CC(=O)c1c(C)nc(SCC(=O)Nc2ccc(OC(=O)c3ccc(Cl)cc3)cc2)n1-c1ccc(Cl)cc1  66.6%
2. CC(=O)c1c(C)nc(SCC(=O)Nc2ccc(OC(=O)c3ccc(Cl)cc3)cc2)n1-c1ccc(Br)cc1  54.2%

Tested on: not listed separately
Assay: Antioxidant activity assessed as hydrogen peroxide radical scavenging activity at 75 ug/ml (reference value: 23.6 to 43.1 %)
Type: functional
Details: dose 75.0 µg/ml
Summary of the method: as §4

In order of rising Activity:
1. CC(=O)c1c(C)nc(SCC(=O)Nc2ccc(OC(=O)c3ccc(Cl)cc3)cc2)n1-c1ccc(Br)cc1  68.9%
2. CC(=O)c1c(C)nc(SCC(=O)Nc2ccc(OC(=O)c3ccc(Cl)cc3)cc2)n1-c1ccc(Cl)cc1  80%

Tested on: not listed separately
Assay: Antioxidant activity assessed as hydrogen peroxide radical scavenging activity at 100 ug/ml (reference value: 23.6 to 43.1 %)
Type: functional
Details: dose 100.0 µg/ml
Summary of the method: as §4

In order of rising Activity:
1. CC(=O)c1c(C)nc(SCC(=O)Nc2ccc(OC(=O)c3ccc(Cl)cc3)cc2)n1-c1ccc(Br)cc1  86.1%
2. CC(=O)c1c(C)nc(SCC(=O)Nc2ccc(OC(=O)c3ccc(Cl)cc3)cc2)n1-c1ccc(Cl)cc1  93.6%
